In brackets after ≈: the same amount, converted by molar mass.
Tests used:
[1] = tested on: Onchocerca ochengi; assay: (§1) WHO-TDR: Onchocerciasis; type: functional; set-up: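 at 12.5 µM on microfilariae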
In short: (§2)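 Values are reported as percent inhibition and as IC50. They come from a whole-organism screen of a 10,000-compound diverse Life Chemicals library against microfilariae of Onchocerca ochengi or Onchocerca lienalis. The screen followed previously published standard procedures, with reference drugs as positive controls.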

[2] = tested on: Onchocerca ochengi; assay: as §1; type: functional; set-up: concentration or dose not given beside the values; in short: as §2; remark: listed apart in the source
[3] = tested on: Leishmania infantum; assay: WHO-TDR: Leishmaniasis; type: functional, organism-based, Mus musculus; conditions: Macrophage
In short: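 A diverse library of 10,000 compounds from Life Chemicals, filtered for drug-likeness and reactive groups, was screened against whole organisms. The targets were intracellular amastigotes of Leishmania infantum MHOM/MA(BE)/67 growing in murine peritoneal macrophages. Previously published standard procedures were followed, with a reference drug as positive control. Antiparasitic potency is given as IC50.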

[4] = WHO-TDR: Cytotoxicity; type: toxicity, cell-based; conditions: human, MRC5 cells
[5] = tested on: Schistosoma mansoni; assay: WHO-TDR: Schistosomiasis; type: functional; set-up: concentration or dose not given beside the values
In short: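 Values are reported as percent inhibition and IC50. They come from a whole-organism screen of a 10,000-compound diverse Life Chemicals library against larval and/or adult worms of Schistosoma mansoni, Puerto Rican strain. The library had been filtered for drug-likeness and reactive groups.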

[6] = tested on: Trypanosoma brucei brucei; assay: WHO-TDR: Human African Trypanosomiasis (HAT); type: functional, organism-based; conditions: Squib-427
In short: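 A diverse library of 10,000 compounds from Life Chemicals, filtered for drug-likeness and reactive groups, was screened against bloodstream forms of Trypanosoma brucei Squib 427 strain in a whole-organism assay. Previously published standard procedures were followed, with reference drugs serving as positive controls. Antiparasitic potency is given as IC50.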

[7] = tested on: Trypanosoma cruzi; assay: WHO-TDR: Chagas disease; type: functional, organism-based, Homo sapiens; conditions: MRC5
In short: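 A diverse library of 10,000 compounds from Life Chemicals, filtered for drug-likeness and reactive groups, was screened against intracellular amastigotes of Trypanosoma cruzi Tulahuen CL2 beta-galactosidase strain. The parasites were grown in MRC-5SV2 human lung fibroblast host cells, and a reference drug served as positive control under previously published standard procedures. Antiparasitic potency is given as IC50.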

[8] = tested on: Plasmodium falciparum K1; assay: WHO-TDR: Malaria; type: functional, organism-based, Homo sapiens; conditions: Erythrocyte
In short: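 A diverse library of 10,000 compounds from Life Chemicals, filtered for drug-likeness and reactive groups, was screened against the intra-erythrocytic Plasmodium falciparum K1 strain in human red blood cells. Previously published standard procedures were followed, with a reference drug as positive control. Antiplasmodial potency is given as IC50.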

| IC50 [3] [µg/mL] | IC50 [6] [µg/mL] | IC50 [8] [µg/mL] | SMILES | % Inhibition [1] [%] | % Inhibition [2] [%] | IC50 [4] [µg/mL] | % Inhibition [5] [%] | IC50 [7] [µg/mL] |
| --- | --- | --- | --- | --- | --- | --- | --- | --- |
| > 10.8 | > 10.8 | > 10.8 | O=S(=O)(Nc1nc2c(Cl)cccc2s1)c1ccc(Cl)cc1 | 0 | 100 | > 10.8 | 0 | 10.2 (≈ 28.4 µM) |
| > 11 | > 11 | > 11 | O=S(=O)(Nc1nc2c(Cl)cccc2s1)c1ccc(Cl)s1 | 0 | 100 | > 11 | 0 | 10.4 (≈ 28.5 µM) |
| > 12.2 | > 12.2 | > 12.2 | O=S(=O)(Nc1cccc(-c2nc3ccccc3s2)c1)c1ccc(Cl)s1 | 0 | 100 | > 12.2 | 0 | 4.01 (≈ 9.85 µM) |
| > 12.7 | 4.11 (≈ 9.71 µM) | > 12.7 | Cc1cccc(NC(=O)Cn2cc(S(=O)(=O)c3ccc(F)cc3)c3ccccc32)n1 | 0 | 100 | > 12.7 | 0 | 4.41 (≈ 10.4 µM) |
| > 8.77 | 0.253 (≈ 0.865 µM) | 1.69 (≈ 5.79 µM) | O=C(Cc1cccc2ccccc12)Nc1onc2c1CCC2 | 0 | 0 | 2.87 (≈ 9.83 µM) | 0 | 0.498 (≈ 1.7 µM) |
| > 9.73 | 3.19 (≈ 9.83 µM) | 2.83 (≈ 8.72 µM) | O=C(CS(=O)(=O)c1ccc(F)cc1)Nc1onc2c1CCC2 | 0 | 100 | > 9.73 | 0 | 1.71 (≈ 5.28 µM) |
| > 11.3 | 5.97 (≈ 15.9 µM) | > 11.3 | CN(C1CC1)S(=O)(=O)c1ccc(C(=O)Nc2onc3c2CCCC3)cc1 | 0 | 100 | > 11.3 | 0 | 3.56 (≈ 9.49 µM) |
| > 12.4 | 4.03 (≈ 9.71 µM) | 6.28 (≈ 15.2 µM) | Cc1cc(F)ccc1S(=O)(=O)Nc1ccc2c(c1)CN(C(=O)c1ccco1)CC2 | 0 | 100 | 7.31 (≈ 17.6 µM) | 0 | 3.44 (≈ 8.3 µM) |

Further lines, the compound ahead of its results:

| SMILES | IC50 [3] [µg/mL] | IC50 [6] [µg/mL] | IC50 [8] [µg/mL] | % Inhibition [1] [%] | % Inhibition [2] [%] | IC50 [4] [µg/mL] | % Inhibition [5] [%] | IC50 [7] [µg/mL] |
| --- | --- | --- | --- | --- | --- | --- | --- | --- |
| CN(C)C(CNC(=O)c1ccc(-c2ccccc2)cc1)c1ccsc1 (configuration not stated) | > 10.5 | 0.395 (≈ 1.13 µM) | 8.47 (≈ 24.2 µM) | 0 | 0 | > 10.5 | 0 | 3.32 (≈ 9.49 µM) |
| CN1CCN(C(CNC(=O)c2c(F)cccc2F)c2ccsc2)CC1 (configuration not stated) | > 11 | > 11 | > 11 | 0 | 0 | > 11 | 0 | 0.406 (≈ 1.11 µM) |
| CN1CCN(C(CNC(=O)CCc2ccccc2)c2ccsc2)CC1 (configuration not stated) | > 10.7 | > 10.7 | > 10.7 | 0 | 0 | > 10.7 | 0 | 0.498 (≈ 1.39 µM) |
| O=C(Nc1onc2c1CCC2)c1cccc(F)c1 | > 7.39 | 2.42 (≈ 9.83 µM) | > 7.39 | 0 | 100 | 4.88 (≈ 19.8 µM) | 0 | 2.12 (≈ 8.63 µM) |
| O=C(COc1ccc(Cl)cc1Cl)Nc1onc2c1CCC2 | > 9.81 | 0.334 (≈ 1.02 µM) | > 9.81 | 0 | 0 | > 9.81 | 0 | > 9.81 |
| O=C(Nc1onc2c1CCCC2)c1cccc(Oc2ccccc2)c1 | > 10 | 3.25 (≈ 9.71 µM) | 8.46 (≈ 25.3 µM) | 0 | 100 | > 10 | 0 | 4.23 (≈ 12.7 µM) |

Reference: ChEMBL document CHEMBL2093137, “WHO-TDR NTD Screening”
